# Hits are enriched below; roughly 3.5% of the tested compounds scored in any of these assays.
# MrgX1 agonist: activates human MrgX1 receptor signaling; Q96LB2; MrgX1-HEK293 cells, Fluo-4 calcium fluorescence, agonist mode; active compounds read high; B-score at 10 µM; 310,000 tested, 0.44% active;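 active = calcium response B-score plate-corrected fluorescence ratio at least 3 library SD, with starting fluorescence B-score inside 5 SD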
# Target sequence (Q96LB2 whole entry, looked up): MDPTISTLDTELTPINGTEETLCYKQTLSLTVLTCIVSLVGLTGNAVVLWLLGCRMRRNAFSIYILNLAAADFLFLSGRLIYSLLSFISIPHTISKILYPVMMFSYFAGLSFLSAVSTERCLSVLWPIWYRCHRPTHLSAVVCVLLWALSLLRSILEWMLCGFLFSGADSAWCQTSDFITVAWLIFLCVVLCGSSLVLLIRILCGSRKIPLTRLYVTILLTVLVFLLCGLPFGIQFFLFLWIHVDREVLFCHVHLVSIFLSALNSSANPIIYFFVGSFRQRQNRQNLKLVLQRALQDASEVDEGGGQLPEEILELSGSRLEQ
#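 Assay system: stable human MrgX1 HEK293 cell line. Quantity: 15,000 cells per well. Schedule: cells plated overnight, dye loaded 0.5 h 37 °C, 0.5 h room temperature. Detection: Fluo-4 NW calcium-flux fluorescence, kinetic read. Read-out basis: peak-minus-minimum fluorescence over baseline, converted to B scores. Control set: positive and negative control wells on each plate.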
# RGS4 pot: RGS4 potentiation or activation; B-score at 10 µM; HEK293 M3R/inducible RGS4, carbachol calcium flux Fluo4; active compounds read low; 310,000 tested, 0.92% active;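 active = B-score of the integrated calcium signal more than 4 SD below the library mean, with starting fluorescence not abnormally high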;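 note: negative B-score means reduced calcium response which marks RGS4 activation or potentiation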
#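 Assay system: Inducible-RGS4 HEK293 cells carrying M3 receptor | Schedule: Compound preincubation 20 min at room temperature before agonist | Signal: Kinetic calcium fluorescence imaging with Fluo4-AM dye, 2 µM | Read-out basis: B score from integrated fluorescence ratio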
# RGS4 inh: inhibitors of human RGS4 | P49798 | HEK293 M3R/RGS4 inducible, Fluo-4 calcium flux; active compounds read high; triggered by carbachol at its EC20 | B-score at 10 µM | 310,000 tested, 0.45% active | AID 463165;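 active = B-score, a plate-corrected calcium signal, over three deviations above library mean, with baseline fluorescence within five deviations of library mean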;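 note: RGS4 expression induced by doxycycline in cells with stable M3 receptor; B-score is computed from the integrated fluorescence ratio over baseline after carbachol; higher B-score means a larger calcium signal and so more RGS4 inhibition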
# Target sequence (P49798 whole entry, looked up): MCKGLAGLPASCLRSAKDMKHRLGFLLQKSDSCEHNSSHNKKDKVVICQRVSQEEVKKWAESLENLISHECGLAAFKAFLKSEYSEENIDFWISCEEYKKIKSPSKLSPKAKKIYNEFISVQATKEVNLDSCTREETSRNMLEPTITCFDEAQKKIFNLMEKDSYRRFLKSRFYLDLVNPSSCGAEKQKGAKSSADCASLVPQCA
# MrgX1 allo act: allosterically activates human MrgX1 receptor signaling; MrgX1-HEK293, Fluo-4 calcium flux, FDSS; active compounds read high; B-score at 10 µM; 310,000 tested, 0.63% active; AID 588675;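 active = plate-corrected calcium response at least 3 library SD above typical, normal starting fluorescence, not activating the receptor alone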;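 note: compound read alongside a low EC10 to EC30 dose of BAM8-22 agonist; peak minus trough fluorescence over baseline measured at the second addition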
# MrgX1 antag: blocks BAM8-22 activation of human MrgX1 receptor; MRGX1-HEK293 calcium flux, Fluo-4, BAM8-22 antagonism; active compounds read low; B-score at 10 µM; Q96LB2; 310,000 tested, 1.3% active;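 active = calcium-response B-score plate-corrected more than 3 library SD below zero, starting fluorescence within 5 deviations, no agonist response on first addition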;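 note: peak minus trough fluorescence over baseline after final BAM8-22 challenge near maximal dose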
# RGS4 act valid: RGS4 activation, validation assay; shares compounds with RGS4 pot; HEK293 M3R/RGS4 inducible, carbachol calcium flux Fluo4; inhibition, % at 10 µM; 1,100 tested, 89% active;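 active = inhibition above 3 SD of the buffer control wells, cut at about 41% in these data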;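 note: signal is the integrated peak-minus-minimum Fluo4 fluorescence over baseline ratio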
# M3R Ca counter: activity in cells without induced RGS4 expression | HEK293 M3R non-induced RGS4, Fluo4 calcium flux; after carbachol challenge at its EC90 | inhibition, % at 10 µM | AID 602283 | 1,100 tested, 82% active | shares compounds with RGS4 pot;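 active = inhibition exceeding 3 SD of buffer-only control wells, cut at about 26% in these data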;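 note: percent drop in integrated peak-minus-baseline over baseline Fluo4 ratio after carbachol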
# * marks the source's active call; other numbers are inactive results; i = inactive; / = not tested or not shown.
SMILES,MrgX1 agonist,RGS4 pot,RGS4 inh,MrgX1 allo act,MrgX1 antag,RGS4 act valid,M3R Ca counter
CCN(CC)CCCOC(=O)C(OC)(c1ccccc1)c1ccccc1,i,-11*,i,i,i,91*,86*
CSc1ccc(C(=O)C2CCCN(Cc3cccnc3)C2)cc1 (stereo unspecified),i,-8.5*,i,i,i,68*,26*
CCOP(=S)(OCC)c1ccc(N(C)C)cc1,i,i,i,10*,i,/,/
Cc1ccnc(NS(=O)(=O)c2ccc(N=Cc3c(O)n(C)c(=O)n(C)c3=O)cc2)n1,i,i,i,6.6*,i,/,/
CCCCNS(=O)(=O)c1ccc(OCC(=O)N2CCN(Cc3ccc4c(c3)OCO4)CC2)cc1,i,i,i,i,i,/,/
O=C1NC(=O)N(c2ccccc2F)C(=O)/C1=C/c1cn(CC(=O)N2CCOCC2)c2ccccc12,i,i,9.9*,i,i,/,/
CC(C)CNP(=S)(c1ccccc1)C(C)(C)C (stereo unspecified),i,i,i,i,i,/,/
CC(Cc1ccccc1Sc1ccc(O)cc1)N(C)C (stereo unspecified),i,-9.2*,i,i,i,95*,94*
C=CCn1c(O)c(C(CC)=NCCN2CCN(C(=S)NC)CC2)c(=O)[nH]c1=O,i,i,i,i,i,/,/
CCCC(C)n1[nH]c(=O)c2c1NC(=O)CSC2c1ccccc1 (stereo unspecified),i,i,i,i,i,/,/
CCn1ccnc1CN1CCCC(C(=O)c2cccc(C(F)(F)F)c2)C1 (stereo unspecified),i,-9.9*,i,i,i,93*,87*
Cc1ccccc1-n1c(-c2ccc([N+](=O)[O-])cc2)nc2ccccc2c1=O,i,-10*,i,i,i,/,/
O=C(COc1ccc(Cl)cc1)N(c1ccc(Cl)cc1)C1CN2CCC1CC2 (stereo unspecified),i,i,i,i,i,/,/
O=C1NC(=O)N(Cc2ccccc2Cl)C(=O)/C1=C/c1cccs1,i,i,i,i,i,/,/
CN1CC=C(/C=C/c2ccc(-c3ccccc3)cc2)CC1,i,-8.7*,i,i,i,66*,31*
CCOC(=O)C1(CCc2ccccc2)CCN(Cc2cccc3cnccc23)CC1,i,-11*,i,i,i,89*,59*
O=C(CN1CCCCC1)c1ccc(F)cc1,i,i,i,i,i,/,/
COCCN(C(=O)COC(=O)Cc1ccccc1)c1c(N)n(Cc2ccccc2)c(=O)[nH]c1=O,i,i,i,i,i,/,/
CCOP(=S)(NN(Cc1ccccc1)C(=O)c1ccccc1)OCC,i,-14*,i,i,i,0,0
COc1ccc(-c2n(-c3ccccn3)c3ccccc3[n+]2-c2ccccn2)cc1,/,i,i,/,/,/,/
OC(c1cccc(Cl)c1)(c1cccc(Cl)c1)C1CN2CCC1CC2 (stereo unspecified),i,-14*,i,i,i,93*,93*
O=c1[nH]c(=S)n(-c2ccccc2)c(O)c1/C=N/N1CCOCC1,i,i,i,i,i,/,/
O=P(Nc1cccnc1)(Oc1ccccc1Cl)Oc1ccccc1Cl,i,-8.4*,i,i,i,/,/
CC1=Nc2ccccc2/C1=C/c1c(O)[nH]c(=O)[nH]c1=O,i,i,i,i,i,/,/
CN(C)C(=O)O/N=C(\N)COc1ccc(C(C)(C)C)cc1,i,i,i,i,i,/,/
SMILES,MrgX1 agonist,RGS4 pot,RGS4 inh,MrgX1 allo act,MrgX1 antag,RGS4 act valid,M3R Ca counter
C/C=C1/C[C@@H](C)[C@](O)(CO)C(=O)OCC2=CCN3CC[C@@H](OC1=O)[C@@H]23,i,/,/,i,i,/,/
COC(=O)c1ccc(COc2cc(C)cc3oc(=O)c4c(c23)CCCC4)o1,i,-11*,i,i,i,79*,46*
Nc1cc(C(=O)Nc2ccc(Cl)cc2)ccc1N1CC2CC(C1)c1cccc(=O)n1C2 (stereo unspecified),i,i,i,i,i,/,/
C=CCN1C[C@@H](C)N(C(c2ccc(C(=O)N(CC)CC)cc2)c2cccc(OC)c2)C[C@@H]1C (stereo partly specified),i,/,/,i,i,/,/
COC(=O)C1=C(c2cc3ccccc3o2)C[C@@H]2CC[C@H]1N2C(=O)NC(C)C,i,i,i,i,i,/,/
CCOC(=O)c1c(C=O)c2ccccc2n1Cc1ccccc1,i,i,i,i,i,/,/
O=C1C(=O)c2ccccc2-c2ccccc21,i,i,i,i,i,/,/
C=C(C=O)CC1CC(O)[C@]2(C)OC3C[C@@H]4OC5C[C@]6(C)O[C@]7(C)CCC8OC9C[C@]%10(C)OC(/C(C)=C\CO)C(O)CC%10OC9CC(C)C8OC7CC6O[C@]5(C)C/C=C\C4OC3CC2O1 (stereo partly specified),i,/,/,i,i,/,/
CN1CCN(c2ccc(N)cc2Cl)CC1,i,i,i,i,-5.3*,/,/
COc1ccc(C(=O)C2CCCN(C3CSCCSC3)C2)c(OC)c1 (stereo unspecified),i,-7.7*,i,i,i,45*,84*
CC1=C(C(=O)OC(C)C)[C@]2(C(=O)N(CC(N)=O)c3ccccc32)C(C#N)=C(N)O1,i,i,i,i,i,/,/
CCN(CC)S(=O)(=O)c1cc(NC(=O)C(C)N2CC=C(c3ccccc3)CC2)ccc1C (stereo unspecified),i,-7.6*,i,i,i,79*,35*
Cn1nnc(CC[N+](C)(C)C)n1,i,i,i,i,i,/,/
COC(=O)C1=C(c2cc3ccccc3o2)C[C@@H]2CC[C@H]1N2C(=O)NCc1ccc(C(F)(F)F)cc1,i,i,i,9.2*,i,/,/
COc1ccc(C(=O)C2CCCN(C3CSCCSC3)C2)c(C)c1 (stereo unspecified),i,-8.8*,i,i,i,86*,44*
CC(=O)N1CCC(N2CCCC(C(=O)c3cccc(Cl)c3)C2)CC1 (stereo unspecified),i,-10*,i,i,i,80*,84*
O=C1CN=C(c2cccc(Br)c2)c2cc(Br)ccc2N1,i,i,i,i,i,/,/
CCN1CCN(S(=O)(=O)c2ccc(Cl)c(C(=O)Nc3ccc(C(=O)N(CC)CC)cc3)c2)CC1,i,i,i,i,i,/,/
